# Only some compounds are listed: those with a hit (about 2.6% of all), similar ones and a draw of the others.
# MEKK2wt PB1 HTS = raises or lowers MEK5 binding to wildtype human MEKK2 PB1 domain. 1.1% of 290,000 active. bead flow cytometry, Alexa488-MEK5 binding to MEKK2 WT; actives lie on both sides. AID 1531. binding response (% of control), % at 10 µM. Q9Y2U5; in the data active = binding response below about 67% or above about 130%
# Lipid droplet = hepatic lipid droplet formation modulation; AML12 mouse hepatocytes, oleate lipid droplets, BODIPY imaging; inhibition, % at 6.5 µM; 0.4% of 240,000 active;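 active = lipid droplet intensity inhibited by at least 50%, with more than 500 cells counted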
#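 Material – AML12 mouse liver cells · Also added – oleate loading, 100 µM · Compound dosing – 6.5 µM single-point dosing · Times – overnight treatment with compound plus oleate · Measured by – fluorescence imaging, 20x objective, two fields per well · Read-out – percent inhibition of filter-corrected integrated lipid droplet intensity per well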
# MEKK3 PB1 HTS = MEKK3-MEK5 PB1 interaction, increase or decrease | 1.4% of 290,000 active | Q99759 | bead-based flow cytometry, Alexa488-MEK5 binding to MEKK3; actives lie on both sides; 0 = blocked by unlabeled MEK5, 100 = vehicle | AID 1529 | binding response (% of control), % at 10 µM;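 active = binding response more than 3 SD above or below the average of its plate-row segment, actives on both sides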;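 also: Alexa488 bead fluorescence after subtracting the streptavidin-only scavenger bead signal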
# Target sequence (Q99759 whole entry, looked up): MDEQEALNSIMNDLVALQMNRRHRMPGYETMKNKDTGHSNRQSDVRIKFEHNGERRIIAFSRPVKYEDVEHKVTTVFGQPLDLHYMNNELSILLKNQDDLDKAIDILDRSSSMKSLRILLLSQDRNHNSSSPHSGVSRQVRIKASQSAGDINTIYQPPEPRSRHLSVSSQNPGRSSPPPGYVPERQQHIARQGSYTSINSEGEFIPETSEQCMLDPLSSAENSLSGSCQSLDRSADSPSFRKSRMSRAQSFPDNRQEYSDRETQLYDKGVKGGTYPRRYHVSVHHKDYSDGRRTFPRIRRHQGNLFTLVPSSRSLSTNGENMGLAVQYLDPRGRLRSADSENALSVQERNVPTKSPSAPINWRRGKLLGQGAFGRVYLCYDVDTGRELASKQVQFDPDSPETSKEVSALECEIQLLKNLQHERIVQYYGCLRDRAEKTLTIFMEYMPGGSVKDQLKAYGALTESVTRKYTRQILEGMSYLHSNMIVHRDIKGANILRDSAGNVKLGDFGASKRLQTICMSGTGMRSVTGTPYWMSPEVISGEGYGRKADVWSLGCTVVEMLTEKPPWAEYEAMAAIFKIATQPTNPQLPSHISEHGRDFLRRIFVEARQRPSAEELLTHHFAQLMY
# MEKK2 mut-MEK5 = signal of MEK5 binding to mutant human MEKK2 PB1 domain | bead flow cytometry, Alexa488-MEK5 binding to MEKK2 mutant | percent response, % at 10 µM | 0.35% of 290,000 active | AID 1530; in the data active = percent response above about 24%, passing the limit was not always enough
# MEKK2wt confirm = raises or lowers MEK5 binding to wildtype human MEKK2, retest; bead flow cytometry, Alexa488-MEK5 binding to MEKK2 WT; actives lie on both sides; 2.4% of 5,900 active; shares compounds with MEKK3 PB1 HTS; binding response (% of control), % at 10 µM; AID 1892; in the data active = binding response below about 16% or above about 210%; inactive = in between
# MEKK2mut confirm = signal of MEK5 binding to mutant human MEKK2, retest | shares compounds with MEKK3 PB1 HTS | percent response, % at 10 µM | AID 1893 | bead flow cytometry, Alexa488-MEK5 binding to MEKK2 mutant | 2% of 5,900 active; in the data active = percent response mostly above about 71%, no sharp cut-off; inactive = mostly below about 38%;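 also: higher means compound restores mutant binding toward wildtype level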
# MEKK3-MEK5 inh = confirmation of inhibitors of MEK5 binding to human MEKK3; shares compounds with MEKK3 PB1 HTS; bead flow cytometry, Alexa488-MEK5 binding to MEKK3; hits give low values; binding response (% of control), % at 10 µM; 1.8% of 5,900 active;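 active = binding response below 72% of control, or above a set upper limit, though filed actives all read lower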;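 also: lower values mean stronger disruption of MEK5 binding to MEKK3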
# Hits are given with their value; n = inactive; x = not tested or not shown; [ ] = dose if it differs, or a comment.
SMILES,MEKK2wt PB1 HTS,Lipid droplet,MEKK3 PB1 HTS,MEKK2 mut-MEK5,MEKK2wt confirm,MEKK2mut confirm,MEKK3-MEK5 inh
CCCN1CCC(=O)N(CCSc2ccc(NC(C)=O)cc2)CC1,n,n,71.0[inhibitor],n,n,n,n
CCC(C(=O)NC(C)(C)C)N(Cc1cccs1)C(=O)CNS(=O)(=O)c1ccccc1 (stereo not drawn),n,n,132,n,n,n,n
Cc1ccc(C(=O)CSc2nnc(-c3ccccc3)o2)cc1,-2.0[inhibitor],n,1.0[inhibitor],n,n,n,n
CC(NC(=O)CCCCCNC(=O)N1CCn2c1nc1ccccc12)c1ccccc1 (stereo not drawn),n,n,n,n,x,x,x
Cc1c(Cl)cnc(NC(=O)CSc2nncs2)c1Cl,n,n,144,n,n,n,n
O=c1cc(CSc2ccc(Cl)cc2)nc(-c2ccncc2)[nH]1,n,n,n,n,x,x,x
O=C(Nc1nc(-c2ccccc2)nc2ccccc12)c1ccc(F)cc1,n,n,n,n,x,x,x
CCC(CO)[n+]1c(C)cc(/C=C2\Sc3ccccc3N2Cc2ccccc2)cc1C (stereo not drawn),63[inhibitor],n,n,n,n,n,n
Cc1ccc(CN2CCSc3ccc(C(=O)NCc4ccco4)cc32)cc1,58.0[inhibitor],n,56.0[inhibitor],n,n,n,n
Cc1ccc(/C(N)=N/OC(=O)C(C)c2ccc([N+](=O)[O-])cc2)cc1 (stereo not drawn),n,x,n,n,x,x,x
O=C1CCCC(O)=C1N=Nc1ccc(C(=O)O)cc1,n,n,n,n,x,x,x
COc1ccc(-c2c(-c3ccccc3)c(C(=O)C(=O)NCCCN(C)C)n3ccc4cc(OC)c(OC)cc4c23)cc1OC,140.0,x,n,n,n,n,n
CCCC(=O)Nc1nc2c(s1)COc1ccccc1-2,n,n,n,n,x,x,x
Cc1ccc(NS(=O)(=O)c2ccc(Br)s2)cc1S(=O)(=O)N1CCOCC1,n,n,n,n,x,x,x
CN1CCN(c2ccccc2NC(=O)c2cccc(OCc3ccccc3)c2)CC1,137.0,n,n,n,n,n,n
CCN1CCN(C(=S)Nc2cccc(Cl)c2)CC1,n,n,n,n,x,x,x
NNC(=O)C12CC3CC(C1)CC(n1ncnn1)(C3)C2,n,n,n,n,x,x,x
CCOC(=O)C1CCN(S(=O)(=O)c2ccc(-n3cnnn3)c(C)c2)CC1,n,x,79.0[inhibitor],n,n,n,n
O=C(CNC(=O)Cc1ccccc1)NCc1cccc(C(F)(F)F)c1,n,n,n,n,x,x,x
CCCCCCCCCn1ccc(=N)cc1,140.0,n,131.0,n,n,n,n
Clc1ccc(CN2CCC(Cc3ccccc3)CC2)cc1,199,n,n,59,n,n,n
N=c1n(CCN2CCOCC2)c2ccccc2n1CC(=O)c1cccc([N+](=O)[O-])c1,22.0[inhibitor],n,12.0[inhibitor],n,n,n,n
COc1cccc(NC(=O)c2ccco2)c1,1.0[inhibitor],n,1.0[inhibitor],n,n,n,n
Cc1ccc(C2C(C#N)=C(N)Oc3n[nH]c(-c4cccs4)c32)cc1 (stereo not drawn),n,n,n,n,x,x,x
COc1ccc(S(=O)(=O)N2CCCOC2CNC(=O)C(=O)NCCc2ccco2)cc1C (stereo not drawn),n,n,n,n,x,x,x
SMILES,MEKK2wt PB1 HTS,Lipid droplet,MEKK3 PB1 HTS,MEKK2 mut-MEK5,MEKK2wt confirm,MEKK2mut confirm,MEKK3-MEK5 inh
CNC(=O)COC(=O)/C=C/c1cccc(F)c1,n,n,n,n,x,x,x
CC(Nc1nc(N2CCCCC2)nc2ccccc12)c1ccccc1 (stereo not drawn),210.0,n,n,n,n,n,n
CN1C(=O)COc2ccc(C(=O)c3oc4ccccc4c3-c3cnc4c(c3)COc3ccccc3-4)cc21,n,n,n,n,x,x,x
COc1cc(OC)c2c(C)cc(=O)oc2c1C(CCN1CCN(c2ccccc2)CC1)c1ccc2c(c1)OCO2 (stereo not drawn),n,n,n,n,x,x,x
O=C(CCN1CCC(c2ccccc2)C1)c1ccccc1 (stereo not drawn),n,x,n,n,x,x,x
Cc1ccc(CN2CCSc3ccc(C(=O)NC4CCN(Cc5ccccc5)CC4)cc32)cc1,206.0,n,n,n,240.0,80.0,n
CC(C)CNC(=O)[C@H]1N2C(=O)c3ccccc3C2SC1(C)C (stereo partly drawn),n,x,n,n,x,x,x
O=C(Nc1cccc(OC(=O)c2ccco2)c1)c1ccco1,-1.0[inhibitor],x,0.0[inhibitor],n,n,n,n
CN1C(=O)/C(=C/c2ccc(OCc3ccccc3F)cc2)N(C)C1=S,n,n,n,n,x,x,x
CCN(CC)S(=O)(=O)c1cc(C(=O)OCC(=O)Nc2cccc(C)c2C)ccc1F,n,n,129.0,n,n,n,n
O=c1c(C=NCCN2CCNCC2)c(-c2ccccc2)[nH]n1-c1ccc([N+](=O)[O-])cc1,179.0,n,n,n,n,n,n
O=C(CSc1nnc(CNc2cccc(Cl)c2)o1)OC1CCCCC1,n,x,n,n,x,x,x
CCCN1C2CCCC1CC(NC(=O)NC1CCCCC1)C2 (stereo not drawn),2.0[inhibitor],x,2.0[inhibitor],n,n,n,n
O=C(CN1CCCc2ccccc21)NCCc1ccc(F)cc1,n,n,45.0[inhibitor],n,n,n,n
O=C1Nc2cc3c(cc2C1=O)sc1ccccc13,n,n,n,n,x,x,x
N=c1c2c(ncn1CCCO)Oc1c(ccc3ccccc13)C2c1ccccc1 (stereo not drawn),n,n,n,n,x,x,x
O=C(CSc1ncnc2scc(-c3ccccc3)c12)N1CCN(c2ccccc2F)CC1,n,n,n,n,x,x,x
Cc1nc2ccccc2nc(C)c1=NOCc1ccccc1Cl,n,n,n,n,x,x,x
CN(C)CCCN(C(=O)c1ccc(N2C(=O)CCC2=O)cc1)c1nc2c(F)cccc2s1,n,n,n,n,x,x,x
COc1ccc(/C(=C/c2ccc(OC(F)F)c(OC)c2)C(=O)O)cc1OC,n,n,128.0,n,n,n,n
COc1ccc(-c2csc(N(CCCN(C)C)C(=O)c3ccc(C)cc3)n2)cc1,n,n,n,n,x,x,x
COc1cccc(CNCCc2c[nH]c3ccccc23)c1OCc1ccccc1,165,n,n,58,n,n,n
Cn1nc(-c2ccccc2)cc1NC(=O)c1cccs1,n,n,n,n,x,x,x
CCOC(=O)/C(N=Nc1c(Br)cc(Br)cc1Br)=C(\C)O,n,n,126.0,n,n,n,n
COC(C[C@H]1O[C@H]1[C@H](O)COCc1ccccc1)OC,n,n,n,n,x,x,x
O=C(CCCn1cncn1)N1CCCC(N2CCN(c3ccccc3F)CC2)C1 (stereo not drawn),n,n,n,n,x,x,x
Cc1nn2c(N3CCCC3)c3c(nc2c1-c1ccccc1)CCC3,30[inhibitor],n,37[inhibitor],n,n,n,n

# Source: PubChem
